What was measured:
[1] = test system: Rattus norvegicus; assay: Antihypertensive activity in spontaneously hypertensive rats (SHR) measured by percentage fall in cardiac rhythm (CR) at 25 mg/kg administered intraperitoneally at 3 h; format: functional, Heart; conditions: route intraperitoneal
Procedure, shortened: (§1)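 Unanesthetized Okamoto-strain SHR, male and female, 8 weeks old, 300–350 g, systolic pressure ≥190 mmHg, heart rate 400–650 beats/min; five animals per dose. Given ip at 2.5 mL/kg, dissolved or suspended in normal saline or saline with 0.2% (carboxymethyl)cellulose and 1.0% Tween 80. Tail AP and CR recorded by mechanical transduction at set times; reported as percentage fall from control.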

[2] = test system: Rattus norvegicus; assay: Antihypertensive activity in spontaneously hypertensive rats (SHR) measured by percentage fall in arterial pressure (AP) at 25 mg/kg administered intraperitoneally at 3 h; format: functional, Artery; conditions: route intraperitoneal; procedure, shortened: as §1
[3] = test system: Rattus norvegicus; assay: Antihypertensive activity in spontaneously hypertensive rats (SHR) measured by percentage fall in arterial pressure (AP) at 25 mg/kg administered intraperitoneally at 1 h; format: functional, Artery; conditions: route intraperitoneal; procedure, shortened: as §1
[4] = test system: Rattus norvegicus; assay: Antihypertensive activity in spontaneously hypertensive rats (SHR) measured by percentage fall in cardiac rhythm (CR) at 25 mg/kg administered intraperitoneally at 5 h; format: functional, Heart; conditions: route intraperitoneal
Procedure, shortened: (§2)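 Conscious SHR (Okamoto strain), 8 weeks old, male and female, 300–350 g, systolic BP ≥190 mmHg, CR 400–650 beats/min. Given ip or po at 2.5 mL/kg in normal saline or saline with 0.2% (carboxymethyl)cellulose and 1.0% Tween 80. Tail AP and CR recorded by mechanical transduction at 1, 3, 5 and 24 h, five animals per dose. Effect expressed as % fall versus control.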

[5] = test system: Rattus norvegicus; assay: Antihypertensive activity in spontaneously hypertensive rats (SHR) measured by percentage fall in arterial pressure (AP) at 25 mg/kg administered intraperitoneally at 24 h; format: functional, Artery; conditions: route intraperitoneal; procedure, shortened: as §1
[6] = test system: Rattus norvegicus; assay: Antihypertensive activity in spontaneously hypertensive rats (SHR) measured by percentage fall in cardiac rhythm (CR) at 25 mg/kg administered intraperitoneally at 1 h; format: functional, Heart; conditions: route intraperitoneal; procedure, shortened: as §1
[7] = test system: Rattus norvegicus; assay: Antihypertensive activity in spontaneously hypertensive rats (SHR) measured by percentage fall in arterial pressure (AP) at 25 mg/kg administered intraperitoneally at 5 h; format: functional, Artery; conditions: route intraperitoneal; procedure, shortened: as §1
[8] = test system: Rattus norvegicus; assay: Antihypertensive activity in spontaneously hypertensive rats (SHR) measured by percentage fall in cardiac rhythm (CR) at 25 mg/kg administered intraperitoneally at 24 h; format: functional, Heart; conditions: route intraperitoneal; procedure, shortened: as §1
[9] = test system: Rattus norvegicus; assay: Antihypertensive activity in spontaneously hypertensive rats (SHR) measured by percentage fall in cardiac rhythm (CR) at 25 mg/kg administered intraperitoneally at 24 h;No significance; format: functional, organism-based; design: dose 25 mg/kg; conditions: Heart; procedure, shortened: as §1
[10] = test system: Rattus norvegicus; assay: Antihypertensive activity in spontaneously hypertensive rats (SHR) measured by percentage fall in cardiac rhythm (CR) at 25 mg/kg administered intraperitoneally at 5 h;No significance; format: functional, organism-based; design: dose 25 mg/kg; conditions: Heart; procedure, shortened: as §2
[11] = test system: Rattus norvegicus; assay: Antihypertensive activity in spontaneously hypertensive rats (SHR) measured by percentage fall in cardiac rhythm (CR) at 25 mg/kg administered intraperitoneally at 3 h;No significance; format: functional, organism-based; design: dose 25 mg/kg; conditions: Heart; procedure, shortened: as §2
[12] = organism: Homo sapiens; assay: In vitro inhibition of platelet aggregation induced by ADP-II (PRP incubated for 5 minutes at 37 degree C) at 10e-5 M; format: functional
Procedure, shortened: (§3)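 Human venous blood anticoagulated with 3.8% sodium citrate (1:9). PRP from centrifugation at 800 rpm for 10 min at room temperature. Count adjusted with PPP to […]. Compound in saline with 10% ethylene glycol is added to PRP and incubated at 37 °C before the agonist. Agonists: ADP 2×10^-5 M, AA 0.6 mM, PGH2 2.8 μM, adrenaline 0.6 μM. Born absorbance aggregometry; n = 5.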

[13] = organism: Homo sapiens; assay: In vitro inhibition of platelet aggregation induced by ADP-II (PRP incubated for 60 minutes at 37 degree C) at 10e-5 M; format: functional; conditions: 1 h; procedure, shortened: as §3
[14] = test system: Rattus norvegicus; assay: Antihypertensive activity in spontaneously hypertensive rats (SHR) measured by percentage fall in arterial pressure (AP) at 25 mg/kg administered intraperitoneally at 24 h;No significance; format: functional, organism-based; design: dose 25 mg/kg; conditions: Artery; procedure, shortened: as §1
[15] = test system: Rattus norvegicus; assay: Antihypertensive activity in spontaneously hypertensive rats (SHR) measured by percentage fall in arterial pressure (AP) at 25 mg/kg administered intraperitoneally at 3 h;No significance; format: functional, organism-based; design: dose 25 mg/kg; conditions: Artery; procedure, shortened: as §1
[16] = organism: Homo sapiens; assay: In vitro inhibition of platelet aggregation induced by ADP-II (PRP incubated for 5 minutes at 37 degree C) at 10e-5 M; No significance; format: functional; procedure, shortened: as §3
[17] = organism: Homo sapiens; assay: In vitro inhibition of platelet aggregation induced by […] (PRP incubated for 5 minutes at 37 degree C) at 10e-5 M; No significance; format: functional
[18] = organism: Homo sapiens; assay: In vitro inhibition of platelet aggregation induced by AA (PRP incubated for 60 minutes at 37 degree C) at 10e-5 M; No significance; format: functional; procedure, shortened: as §3

In the case of `CCOc1ccc2[nH]c3c(NN)nncc3c2c1`, the “Decrease in CR” value [1] is reported as -11%, the “Decrease in AP” value [2] is reported as 28% and the “Decrease in AP” value [3] is reported as 29%. For the same compound, the “Decrease in CR” value [4] was -9%, the “Decrease in AP” value [5] was 5% and the “Decrease in CR” value [6] was -20%. The “Decrease in AP” value [7] was 24%.
For `COc1ccc2[nH]c3c(NN=C(C)C)nncc3c2c1`, the “Decrease in CR” value [1] was -11%, the “Decrease in AP” value [2] was 13% and the “Decrease in CR” value [8] was -10%. For the same compound, the “Decrease in CR” value [4] was -8%, the “Decrease in AP” value [5] was 7% and the “Decrease in AP” value [7] was 14%.
For `NNc1[nH]ncc2c3cc(OCc4ccccc4)ccc3nc1-2.O=S(=O)(O)O`, the “Decrease in CR” value [1] was 7%, the “Decrease in AP” value [2] was 32% and the “Decrease in AP” value [3] was 21%. For the same compound, the “Decrease in CR” value [4] was 8%, the “Decrease in CR” value [6] was 9% and the “Decrease in AP” value [7] was 26%.
With `COc1ccc2[nH]c3c(NN)nncc3c2c1` the “Decrease in CR” value [1] was -8%, the “Decrease in AP” value [2] was 32% and the “Decrease in AP” value [3] was 17%. For the same compound, the “Decrease in CR” value [4] was -10%, the “Decrease in AP” value [5] was 5% and the “Decrease in CR” value [6] was -8%. For the same compound, the “Decrease in AP” value [7] was 30%.
`COc1ccc2[nH]c3c(cnn4nnnc34)c2c1` was tested, and the “Decrease in AP” value [2] was 12%, the “Decrease in CR” value [9] was “No significant values” and the “Decrease in AP” value [5] was 6%. For the same compound, the “Decrease in CR” value [10] was “No significant values”, the “Decrease in CR” value [11] was “No significant values” and the “Decrease in AP” value [7] was 8%.
`COc1ccc2c(c1)cc1c(NN)nncn12` was tested, and the inhibition at 10 µM [12] was 100% and the inhibition at 10 µM [13] was 100%.
In the case of `Cl.NNc1[nH]ncc2c3cc(OCc4ccccc4)ccc3nc1-2`, the “Decrease in CR” value [1] is reported as -13%, the “Decrease in AP” value [2] is reported as 33% and the “Decrease in CR” value [8] is reported as -16%. The “Decrease in AP” value [3] was 18%, the “Decrease in CR” value [4] was -15% and the “Decrease in AP” value [5] was 9%. For the same compound, the “Decrease in CR” value [6] was -7% and the “Decrease in AP” value [7] was 28%.
For `COc1ccc2[nH]c3c(cnn4cnnc34)c2c1`, the “Decrease in CR” value [1] was 10%, the “Decrease in AP” value [14] was “No significant values” and the “Decrease in AP” value [15] was “No significant values”. The “Decrease in CR” value [9] was “No significant values”, the “Decrease in CR” value [10] was “No significant values” and the “Decrease in AP” value [7] was 11%.
For `COc1ccc2c(c1)cc1c(S)nncn12`, the inhibition [16] was “No significant values”, the inhibition [17] was “No significant values” and the inhibition at 10 µM [13] was 100%. For the same compound, the inhibition [18] was “No significant values”.

From ChEMBL document CHEMBL1123757, “Selective thromboxane synthetase inhibitors and antihypertensive agents. New derivatives of 4-hydrazino-5H-pyridazino[4,5-b]indole, 4-hydrazinopyridazino[4,5-a]indole, and related compounds” (J Med Chem, 1987)
